The source of these data is BindingDB's records for doi:10.1016/j.bmc.2010.11.059 (University of Eastern Finland, 2011).

The EC50 is the concentration giving half of the maximal effect.

Molecules are shown by their SMILES.

Cannabinoid receptor 2, sequence (P34972 whole entry): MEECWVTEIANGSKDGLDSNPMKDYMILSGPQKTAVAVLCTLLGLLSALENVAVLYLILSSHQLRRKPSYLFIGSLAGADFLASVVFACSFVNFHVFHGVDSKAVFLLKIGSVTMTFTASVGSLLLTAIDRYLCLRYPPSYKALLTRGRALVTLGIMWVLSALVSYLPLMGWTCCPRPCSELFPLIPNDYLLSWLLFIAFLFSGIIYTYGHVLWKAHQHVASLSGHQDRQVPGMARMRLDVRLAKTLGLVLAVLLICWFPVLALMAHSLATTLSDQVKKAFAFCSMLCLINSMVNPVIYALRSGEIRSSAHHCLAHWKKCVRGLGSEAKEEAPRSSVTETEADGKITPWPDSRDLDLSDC

One experiment addresses Cannabinoid receptor 2 (Homo sapiens, UniProt P34972). As to the kind of experiment: Agonist activity at human recombinant cannabinoid CB2 receptor expressed in CHO cells by [35S]GTPgammaS binding assay. In short, it runs like this:
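hCB2 [35S]GTPγS binding concentration–response curves, run only for ligands giving over 50% relative activity at 10 µM. logEC50 and Emax come from nonlinear regression fitted to a sigmoidal concentration–response equation. Emax is given as percent of the 10 nM HU-210 response. Mean SEM of at least three experiments in duplicate.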
As for `FC(F)(F)c1cccc(Nc2ncnc3ccccc23)c1`, the EC50 came to 2510 nM.

Regarding `FC(F)(F)c1ccccc1Nc1ccc2ccccc2n1`, the 50% effective concentration (EC50) came out at 6300 nM.

As to `FC(F)(F)c1cccc(Nc2ccc3ccccc3n2)c1`, the half-maximal effective concentration (EC50) is 1250 nM.

Take `COc1cccc(Nc2ccc3ccccc3n2)c1`: the EC50 stood at 2510 nM.

For `Clc1ccccc1Nc1ccc2ccccc2n1`, the EC50 was determined as 6300 nM.

`Clc1cccc(Nc2ccc3ccccc3n2)c1`: the concentration for a half-maximal effect (EC50) came to 2510 nM.

Consider `O=C(c1cnc(Nc2cccc(C(F)(F)F)c2)c2ccccc12)N1CCOCC1`, for which the EC50 was 15.8 nM.

As for `Brc1cccc(Nc2ccc3ccccc3n2)c1`, the concentration giving a half-maximal response (EC50) came out at 1990 nM.

As for `c1ccc2nc(NC3CCCCC3)ccc2c1`, the half-maximal effective concentration (EC50) was determined as 6300 nM.

Turning to `FC(F)(F)c1cccc(Nc2cnc3ccccc3n2)c1`, the concentration for a half-maximal effect (EC50) was determined as 3980 nM.

In the case of `FC(F)(F)c1cccc(Nc2ncc3ccccc3n2)c1`, the EC50 was found to be 3160 nM.

For the compound `FC(F)(F)c1cccc(Nc2ccnc3ccccc23)c1`, the EC50 is 3160 nM.

For the compound `O=C(NCC1CCCCC1)c1cnc(Nc2cccc(C(F)(F)F)c2)c2ccccc12`, the EC50 is 1580 nM.

Consider `O=C(NC1CCCCC1)c1cnc(Nc2cccc(C(F)(F)F)c2)c2ccccc12`, for which the EC50 worked out at 1990 nM.

For `COc1ccccc1Nc1ccc2ccccc2n1`, the EC50 was found to be 5010 nM.

In the case of `FC(F)(F)c1cccc(Nc2nccc3ccccc23)c1`, the 50% effective concentration (EC50) is 1580 nM.

As for `COc1ccc(Nc2ccc3ccccc3n2)cc1` [2-(4''-Methoxyanilino)Quinoline], the EC50 is 1990 nM.

For the compound `c1ccc(Sc2ccc3ccccc3n2)cc1` [2-Phenylsulfanyl-Quinoline], the EC50 was found to be 3980 nM.

On to `Clc1ccc(Nc2ccc3ccccc3n2)cc1` [N-(4-chlorophenyl)quinolin-2-amine], for which the EC50 is 1990 nM.

The target of another experiment is Cannabinoid receptor 1 (Rattus norvegicus, UniProt P20272). As to the kind of experiment: Antagonist activity at rat cannabinoid CB1 receptor in Wistar rat cerebellar membranes by [35S]GTPgammaS binding assay. A digest of the protocol: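 Non-recombinant rat cerebellar membrane fractions, [35S]GTPγS binding. Compounds screened at a single concentration for their ability to antagonise the response to 10 nM HU-210 agonist.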
Cannabinoid receptor 1, sequence (P20272 whole entry): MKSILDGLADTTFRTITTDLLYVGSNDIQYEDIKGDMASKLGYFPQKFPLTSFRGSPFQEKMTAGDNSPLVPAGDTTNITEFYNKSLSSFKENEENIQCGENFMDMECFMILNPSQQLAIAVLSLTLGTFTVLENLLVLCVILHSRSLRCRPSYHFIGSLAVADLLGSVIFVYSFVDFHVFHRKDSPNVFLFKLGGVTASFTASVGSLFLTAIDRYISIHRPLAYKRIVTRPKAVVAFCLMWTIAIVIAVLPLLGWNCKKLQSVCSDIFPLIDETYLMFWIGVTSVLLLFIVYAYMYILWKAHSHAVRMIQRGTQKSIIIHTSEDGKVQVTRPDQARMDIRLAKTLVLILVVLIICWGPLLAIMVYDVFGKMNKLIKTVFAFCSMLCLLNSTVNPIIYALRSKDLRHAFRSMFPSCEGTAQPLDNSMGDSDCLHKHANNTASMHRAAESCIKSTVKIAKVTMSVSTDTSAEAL
With `O=C(c1cnc(Nc2cccc(C(F)(F)F)c2)c2ccccc12)N1CCOCC1`, a half-maximal effect (EC50) was put at 9990 nM.
